Values joined by “and” are separate entries in the source; they are usually repeats but may differ in a detail not shown here. Identical values can stand only once. Active and inactive are the calls of the source. No cut-off for these calls is given here.
Columns and labels:
[1] = system: Trypanosoma brucei; experiment: Antiparasitic activity against Trypanosoma brucei; format: functional; conditions: read-out: ED50 (the source's name)
[2] = target: T1, Trypanothione reductase (Trypanosoma cruzi, UniProt P28593); experiment: (§1) Inhibitory activity against Trypanosoma cruzi trypanothione reductase
Procedure, shortened: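 T. cruzi TR, isolated enzyme (3 µg/mL), assayed at 25 °C in 0.02 M HEPES pH 7.25 with 0.15 M KCl, 1 mM EDTA and 0.1 mM NADPH. (ZCGdmapa)2 substrate was used at 0.24, 0.12, 0.06 or 0.03 mM, and Ki was fitted as linear competitive.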

[3] = target: T1, Trypanothione reductase; experiment: as §1; remark: listed apart in the source
[4] = system: Trypanosoma cruzi; experiment: Antiparasitic activity against Trypanosoma cruzi.; format: functional; conditions: read-out: ED50 (the source's name)
[5] = system: Trypanosoma cruzi; experiment: Antiparasitic activity against Trypanosoma cruzi at the dose of 1 uM; format: functional
[6] = system: Trypanosoma cruzi; experiment: Antiparasitic activity against Trypanosoma cruzi at the dose of 3 uM; format: functional
[7] = target: T2, Glutathione reductase, mitochondrial (Homo sapiens, UniProt P00390); experiment: Inhibitory activity against Human Erythrocyte glutathione reductase (GR).
T2 sequence (P00390 whole entry): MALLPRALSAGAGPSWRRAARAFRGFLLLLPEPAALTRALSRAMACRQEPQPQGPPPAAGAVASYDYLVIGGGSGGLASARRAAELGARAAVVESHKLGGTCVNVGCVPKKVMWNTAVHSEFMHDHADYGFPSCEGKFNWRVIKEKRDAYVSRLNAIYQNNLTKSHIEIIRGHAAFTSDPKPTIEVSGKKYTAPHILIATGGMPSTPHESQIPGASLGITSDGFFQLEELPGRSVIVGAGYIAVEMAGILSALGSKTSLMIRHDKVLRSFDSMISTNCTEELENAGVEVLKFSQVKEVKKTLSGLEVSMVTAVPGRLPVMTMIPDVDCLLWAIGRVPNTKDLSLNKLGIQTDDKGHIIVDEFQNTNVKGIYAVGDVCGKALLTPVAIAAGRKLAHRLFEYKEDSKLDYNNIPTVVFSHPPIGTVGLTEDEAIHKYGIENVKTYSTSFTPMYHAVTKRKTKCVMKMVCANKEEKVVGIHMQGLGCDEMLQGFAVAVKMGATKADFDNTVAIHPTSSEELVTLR

[8] = system: Trypanosoma brucei; experiment: Activity against Trypanosoma brucei.
[9] = target: T3, Glutathione reductase, mitochondrial (Homo sapiens) (UniProt P00390); experiment: Compound at 1 mM was tested for the inhibition of human erythrocyte glutathione reductase; No inhibition
T3 sequence (whole entry): T2 sequence (P00390 whole entry)

T1 sequence (P28593 whole entry): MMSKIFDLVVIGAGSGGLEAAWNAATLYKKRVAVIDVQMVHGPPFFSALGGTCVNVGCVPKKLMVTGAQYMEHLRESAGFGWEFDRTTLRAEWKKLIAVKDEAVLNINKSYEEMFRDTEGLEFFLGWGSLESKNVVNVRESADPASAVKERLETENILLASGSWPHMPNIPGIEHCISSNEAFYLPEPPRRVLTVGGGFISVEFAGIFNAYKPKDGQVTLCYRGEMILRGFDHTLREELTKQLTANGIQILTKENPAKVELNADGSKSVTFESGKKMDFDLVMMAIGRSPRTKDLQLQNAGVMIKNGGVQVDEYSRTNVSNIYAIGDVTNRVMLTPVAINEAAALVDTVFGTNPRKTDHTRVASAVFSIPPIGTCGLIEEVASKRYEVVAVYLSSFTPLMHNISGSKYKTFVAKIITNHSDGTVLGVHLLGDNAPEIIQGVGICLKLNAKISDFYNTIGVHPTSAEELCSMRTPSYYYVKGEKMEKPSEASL

EC50 [1] | Ki [2] | IC50 [3] | SMILES | other results
0.068 µg/mL and 120 nM | 1.55 µM | 9.3 µM | C[N+](C)(CCCN1c2ccccc2Sc2ccc(Cl)cc21)Cc1ccc2ccccc2c1 | 
 | 1.3 µM | 8.02 µM | C[N+](C)(CCCN1c2ccccc2Sc2ccc(Cl)cc21)Cc1ccccc1 | 
0.675 µg/mL and 1.41 µM | 1.7 µM | 12.7 µM | C[N+](C)(CCCN1c2ccccc2Sc2ccc(Cl)cc21)Cc1ccc(Cl)cc1 | Ki [7]: 2200 µM
0.191 µg/mL and 350 nM | 0.47 µM | 10.4 µM | C[N+](C)(CCCN1c2ccccc2Sc2ccc(Cl)cc21)Cc1ccc(OCc2ccccc2)cc1 | 
0.205 µg/mL and 410 nM | 1.8 µM | 10.8 µM | Cc1ccc(C[N+](C)(C)CCCN2c3ccccc3Sc3ccc(Cl)cc32)cc1 | 
 | 0.77 µM | 5.4 µM | COc1cc(C[N+](C)(C)CCCN2c3ccccc3Sc3ccc(Cl)cc32)cc(OC)c1 | 
 | 0.47 µM | 3.9 µM | Cc1ccc(C[N+](C)(C)CCCN2c3ccccc3Sc3ccc(Cl)cc32)cc1C | 
0.159 µg/mL and 280 nM | 1.43 µM | 8.6 µM | Cc1cc(C(=O)C[N+](C)(C)CCCN2c3ccccc3Sc3ccc(Cl)cc32)ccc1Cl | 

The next lines start with the compound.

SMILES | EC50 [1] | Ki [2] | IC50 [3] | other results
C[N+](C)(CCCN1c2ccccc2Sc2ccc(Cl)cc21)Cc1c(F)c(F)c(F)c(F)c1F | 1.48 µg/mL and 2.55 µM | 1.67 µM | 10 µM | 
C[N+](C)(C)CCCN1c2ccccc2Sc2ccc(Cl)cc21 |  | 1.1 µM | 28 µM | 
C[N+](C)(CCCN1c2ccccc2Sc2ccc(Cl)cc21)CC(=O)C12CC3CC(CC(C3)C1)C2 |  | 1.23 µM | 12.8 µM | 
C[N+](C)(CCCN1c2ccccc2Sc2ccc(Cl)cc21)Cc1ccc([N+](=O)[O-])cc1.[Cl-] | 0.348 µg/mL and 650 nM | 2.98 µM | 17.9 µM | 
C[N+](C)(CCCN1c2ccccc2Sc2ccc(Cl)cc21)Cc1ccc(Br)cc1 | 0.508 µg/mL and 900 nM | 1.5 µM | 11.9 µM | 
CC(C)(C)c1ccc(C[N+](C)(C)CCCN2c3ccccc3Sc3ccc(Cl)cc32)cc1 | 0.023 µg/mL and 42 nM | 0.68 µM | 4.1 µM | EC50 [4]: < 1 µM; inhibition at 1 µM [5]: 59.2%; inhibition at 3 µM [6]: 66.2%
C[N+](C)(CCCN1c2ccccc2Sc2ccc(Cl)cc21)Cc1ccc(Cl)c(Cl)c1 | 0.546 µg/mL and 1.07 µM | 0.12 µM | 0.78 µM | 
C[N+](C)(CCCN1c2ccccc2Sc2ccc(Cl)cc21)CC(=O)c1ccc2ccc3cccc4ccc1c2c34 |  |  |  | ED50 [8]: 0.475 µg/mL
C[N+](C)(CCCN1c2ccccc2Sc2ccc(Cl)cc21)CC1CCCCC1 | 0.159 µg/mL and 320 nM | 2.3 µM | 10.5 µM | Ki [7]: 2000 µM
C[N+](C)(CCCN1c2ccccc2Sc2ccc(Cl)cc21)C(c1ccccc1)c1ccccc1 | 0.035 µg/mL and 62 nM | 0.71 µM | 1.2 µM | 
COc1ccc2c(C[N+](C)(C)CCCN3c4ccccc4Sc4ccc(Cl)cc43)cc(=O)oc2c1 | 3.11 µg/mL and 5.28 µM | 0.56 µM | 2.95 µM | 
CN(C)CCCN1c2ccccc2Sc2ccc(Cl)cc21 |  |  |  | NI [9]: inactive
C[N+](C)(CCCN1c2ccccc2Sc2ccc(Cl)cc21)Cc1cccc(Cl)c1 | 0.245 µg/mL and 470 nM | 2.4 µM | 6.6 µM | 
